Series [1] has as its system Mus musculus. Briefly: Anticonvulsant activity in CF1 mouse assessed as protection against maximal electroshock-induced seizures at 100 mg/kg, ip after 4 hrs. It counts as functional, organism-based. Details: dose 100 mg/kg. In a few lines: (§1)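 Male CF-1 albino mice (18–25 g), dosed i.p. at 30, 100 or 300 mg/kg in 0.5% methyl cellulose/water or PEG 200 (0.01 ml/g); tested at intervals after dosing; protection = abolition of hind limb tonic extensor component of MES seizure; scored as protected/tested.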
For orientation: The maximal electroshock test induces tonic seizures with an electrical stimulus.

In series [2] the test system is Mus musculus. Briefly: Neurotoxicity in CF1 mouse at 100 mg/kg, ip after 4 hrs by rotarod test. The series is classed as toxicity, organism-based. Details: dose 100 mg/kg, route intraperitoneal. As to conditions: in vivo. Put shortly:
(§2)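 Rotorod neurotoxicity in male CF-1 mice (18–25 g) after i.p. compound in 0.5% methyl cellulose/water or PEG 200 at 30, 100 or 300 mg/kg; reported as number showing toxicity/number tested.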

Series [3] concerns Mus musculus. Briefly: Anticonvulsant activity in CF1 mouse assessed as protection against maximal electroshock-induced seizures at 100 mg/kg, ip after 0.5 hrs. It counts as functional, organism-based. Details: dose 100 mg/kg. In a few lines: as §1
Series [4] has as its system Mus musculus. Briefly: Neurotoxicity in CF1 mouse at 300 mg/kg, ip after 4 hrs by rotarod test. It counts as toxicity, organism-based. More on the design: dose 300 mg/kg, route intraperitoneal. As to conditions: in vivo. Put shortly:
as §2
Background: In the rotarod test animals must keep their balance on a rotating rod.

The test system of series [5] is Mus musculus. Briefly: Anticonvulsant activity in CF1 mouse assessed as protection against subcutaneous metrazole-induced seizures at 300 mg/kg, ip after 0.5 hrs. More on the design: dose 300 mg/kg. It counts as functional, organism-based.
Series [6] has as its system Mus musculus. Briefly: Anticonvulsant activity in CF1 mouse assessed as protection against maximal electroshock-induced seizures at 300 mg/kg, ip after 4 hrs. More on the design: dose 300 mg/kg. The series is classed as functional, organism-based. In a few lines: as §1
For series [7], the system named is Mus musculus. The series is described as follows: Neurotoxicity in CF1 mouse at 30 mg/kg, ip after 4 hrs by rotarod test. It counts as toxicity, organism-based. As to conditions: in vivo. Details: dose 30 mg/kg, route intraperitoneal. In a few lines:
as §2

Series [8] has as its system Mus musculus. The series is described as follows: Anticonvulsant activity in CF1 mouse assessed as protection against maximal electroshock-induced seizures at 300 mg/kg, ip after 0.5 hrs. Details: dose 300 mg/kg. It counts as functional, organism-based. In a few lines: as §1
The test system of series [9] is Mus musculus. Briefly: Anticonvulsant activity in CF1 mouse assessed as protection against subcutaneous metrazole-induced seizures at 100 mg/kg, ip after 0.5 hrs. The series is classed as functional, organism-based. More on the design: dose 100 mg/kg.
The subject of series [10] is Mus musculus. The series is described as follows: Anticonvulsant activity in CF1 mouse assessed as protection against subcutaneous metrazole-induced seizures at 30 mg/kg, ip after 4 hrs. It counts as functional, organism-based. More on the design: dose 30 mg/kg.
Series [11] concerns Mus musculus. Briefly: Anticonvulsant activity in CF1 mouse assessed as protection against subcutaneous metrazole-induced seizures at 300 mg/kg, ip after 4 hrs. The series is classed as functional, organism-based. More on the design: dose 300 mg/kg.
The test system of series [12] is Mus musculus. Briefly: Neurotoxicity in CF1 mouse at 300 mg/kg, ip after 0.5 hrs by rotarod test. It counts as toxicity, organism-based. Details: dose 300 mg/kg, route intraperitoneal. As to conditions: in vivo. In a few lines:
as §2

In series [13] the test system is Mus musculus. The series is described as follows: Anticonvulsant activity in CF1 mouse assessed as protection against maximal electroshock-induced seizures at 30 mg/kg, ip after 4 hrs. The series is classed as functional, organism-based. Details: dose 30 mg/kg. In a few lines:
as §1

Series [14] concerns Mus musculus. The series is described as follows: Neurotoxicity in CF1 mouse at 100 mg/kg, ip after 0.5 hrs by rotarod test. The series is classed as toxicity, organism-based. Details: dose 100 mg/kg, route intraperitoneal. As to conditions: in vivo. Put shortly:
as §2

For series [15], the system named is Mus musculus. Briefly: Anticonvulsant activity in CF1 mouse assessed as protection against maximal electroshock-induced seizures at 30 mg/kg, ip after 0.5 hrs. The series is classed as functional, organism-based. More on the design: dose 30 mg/kg. In a few lines: as §1
Series [16] deals with Mus musculus. Briefly: Anticonvulsant activity in CF1 mouse assessed as protection against subcutaneous metrazole-induced seizures at 30 mg/kg, ip after 0.5 hrs. It counts as functional, organism-based. Details: dose 30 mg/kg.
The subject of series [17] is Mus musculus. Briefly: Neurotoxicity in CF1 mouse at 30 mg/kg, ip after 0.5 hrs by rotarod test. It counts as toxicity, organism-based. Details: dose 30 mg/kg, route intraperitoneal. As to conditions: in vivo. Put shortly:
as §2

The subject of series [18] is Mus musculus. Briefly: Anticonvulsant activity in CF1 mouse assessed as protection against subcutaneous metrazole-induced seizures at 100 mg/kg, ip after 4 hrs. The series is classed as functional, organism-based. More on the design: dose 100 mg/kg.

Calls of active or inactive are those of the source. The calls are words filed in the database; no cut-off is given here.

For `CCCOc1c(C(=O)NN=C(C)C)sc(C(=O)NN=C(C)C)c1OCCC`, the outcome in series [1], in series [3], in series [5], in [6], in series [8] and in series [9] was inactive. In addition, the result in series [10], in [11], in [13], in [15], in series [16] and in series [18] was inactive. Besides, the Activity result in [2] was “Non-toxic”; in [4] it was “Non-toxic”; in series [7], “Non-toxic”; in series [12], “Toxic”; in [14], “Non-toxic”; in [17], “Non-toxic”.
For `CCCOc1c(C(=O)N/N=C(\C)c2ccc[nH]2)sc(C(=O)N/N=C(\C)c2ccc[nH]2)c1OCCC`, the outcome in series [1], in [3], in series [5], in series [6], in series [8] and in series [9] was inactive. The outcome in [10], in series [11], in [13], in [15], in series [16] and in series [18] was inactive. Further, the Activity entry in series [2], in [4], in series [7], in [12], in series [14] and in series [17] was “Non-toxic” in each case.
For `CCCOc1c(C(=O)N/N=C/c2ccc3c(c2)c2ccccc2n3CC)sc(C(=O)N/N=C/c2ccc3c(c2)c2ccccc2n3CC)c1OCCC`, the outcome in series [1], in series [3], in series [5], in series [6], in series [8] and in [9] was inactive. Moreover, the outcome in [10], in series [11], in series [13], in [15], in series [16] and in series [18] was inactive. In addition, the Activity result in [2] was “Non-toxic”; in [4], “Non-toxic”; in [7], “Non-toxic”; in series [12], “Toxic”; in series [14] it was “Toxic”; in [17], “Non-toxic”.
Regarding `CCCOc1c(C(=O)N/N=C(\C)c2ccccn2)sc(C(=O)N/N=C(\C)c2ccccn2)c1OCCC`, the outcome in [1], in series [3], in [5], in series [6], in series [8] and in series [9] was inactive. Also, the outcome in [10], in series [11], in series [13], in [15], in series [16] and in series [18] was inactive. Besides, the Activity entry in series [2], in [4], in series [7], in series [12], in series [14] and in series [17] was “Non-toxic” in each case.
Regarding `CCCOc1c(C(=O)NN=C2CC(C)Sc3sc(S(N)(=O)=O)cc32)sc(C(=O)NN=C2CC(C)Sc3sc(S(N)(=O)=O)cc32)c1OCCC` (configuration not stated), the result in [1], in series [3], in [5], in series [6], in [8] and in [9] was inactive. For the same compound, the result in series [10], in series [11], in series [13], in series [15], in [16] and in series [18] was inactive. Moreover, the Activity result in series [2] was “Non-toxic”; in [4], “Toxic”; in series [7], “Non-toxic”; in [12], “Toxic”; in [14] it was “Toxic”; in series [17], “Non-toxic”.
For `CCCOc1c(C(=O)N/N=C(\C)c2c[nH]c3ccccc23)sc(C(=O)N/N=C(\C)c2c[nH]c3ccccc23)c1OCCC`, the outcome in series [1], in series [3], in series [5], in [6], in series [8] and in series [9] was inactive. Further, the result in series [10], in series [11], in series [13], in series [15], in series [16] and in series [18] was inactive. For the same compound, the Activity entry in series [2], in series [4], in [7], in series [12], in series [14] and in series [17] was “Non-toxic” in each case.
With `CCCOc1c(C(=O)NN=C2CC(C)Sc3sccc32)sc(C(=O)NN=C2CC(C)Sc3sccc32)c1OCCC` (configuration not stated), the result in series [1], in [3], in series [5], in series [6], in series [8] and in series [9] was inactive. Also, the result in [10], in series [11], in [13], in series [15], in [16] and in series [18] was inactive. For the same compound, the Activity entry in [2] was “Non-toxic”; in series [4], “Non-toxic”; in series [7] it was “Non-toxic”; in series [12], “Toxic”; in series [14] it was “Toxic”; in series [17], “Toxic”.
With `CCCOc1c(C(=O)N/N=C/c2ccc3cc(OC)ccc3c2)sc(C(=O)N/N=C/c2ccc3cc(OC)ccc3c2)c1OCCC`, the outcome in series [1], in series [3], in series [5], in [6], in series [8] and in series [9] was inactive. Further, the outcome in series [10], in series [11], in series [13], in series [15], in series [16] and in series [18] was inactive. The Activity result in series [2], in [4], in series [7], in [12], in series [14] and in series [17] was “Non-toxic” in each case.
For `CCCOc1c(C(=O)N/N=C/c2ccc(-c3ccccc3)cc2)sc(C(=O)N/N=C/c2ccc(-c3ccccc3)cc2)c1OCCC`, the outcome in series [1], in series [3], in [5], in [6], in series [8] and in series [9] was inactive. Further, the result in series [10], in [11], in series [13], in series [15], in series [16] and in series [18] was inactive. Also, the Activity entry in series [2] was “Non-toxic”; in series [4], “Non-toxic”; in [7], “Non-toxic”; in [12], “Toxic”; in [14], “Toxic”; in series [17], “Non-toxic”.

The record behind these values is ChEMBL document CHEMBL1154150, “Synthesis and anticonvulsant activity of some new bishydrazones derived from 3,4-dipropyloxythiophene” (Eur J Med Chem, 2009).
